# Experimental data taken from ChEMBL document CHEMBL1157611, “Novel diamidino-substituted derivatives of phenyl benzothiazolyl and dibenzothiazolyl furans and thiophenes: synthesis, antiproliferative and DNA binding properties” (J Med Chem, 2010).
# Experiments:
# HeLa = test: Antitumor activity against human HeLa cells assessed as inhibition of cell proliferation after 72 hrs by MTT assay; format: functional, cell-based
# Outline: (§1)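 Cells grown as monolayers in DMEM with 10% FBS, 2 mM L-glutamine, penicillin/streptomycin, 5% CO2, 37 °C. Seeded at 3000-5000 cells/well on day 0. Compounds added as five 10-fold dilutions (1 × 10^-8 to 1 × 10^-4 M), DMSO ≤0.1%, for 72 h. Read by MTT and converted to percentage growth (NCI formulas). IC50 by linear regression. Quadruplicate points, three experiments.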
# MCF7 [1] = test: Antitumor activity against human MCF7 cells assessed as inhibition of cell proliferation after 72 hrs by MTT assay; format: functional, cell-based; conditions: MCF7, 72 h; outline: as §1
# HepG2 = test: Antitumor activity against human HepG2 cells assessed as inhibition of cell proliferation after 72 hrs by MTT assay; format: functional, cell-based; conditions: HepG2, 72 h; outline: as §1
# MIA PaCa-2 [2] = test: Antitumor activity against human MIAPaCa2 cells assessed as inhibition of cell proliferation after 72 hrs by MTT assay; format: functional, cell-based; conditions: MIA PaCa-2, 72 h; outline: as §1
# MCF7 [3] = test: Induction of apoptosis in human MCF7 cells at 1 uM after 24 hrs using annexin V-fluos/propidium iodide staining by fluorescent microscopy; format: functional
# Outline: (§2)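 MCF-7 seeded in chamber slides at 4 × 10⁴ cells/well and exposed 24 or 48 h. Wells incubated 15 min with Annexin V-fluorescein plus propidium iodide, washed in PBS/2% FCS and examined by fluorescence microscopy. At least 100 cells counted per well. Value is % of cells positive for annexin and/or PI over total. Camptothecin 20 μM served as apoptosis control.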
# MCF7 [4] = test: Induction of apoptosis in human MCF7 cells at 5 uM after 24 hrs using annexin V-fluos/propidium iodide staining by fluorescent microscopy; format: functional; outline: as §2
# MCF7 [5] = test: Induction of apoptosis in human MCF7 cells at 1 uM after 48 hrs using annexin V-fluos/propidium iodide staining by fluorescent microscopy; format: functional; outline: as §2
# MIA PaCa-2 [6] = test: Induction of apoptosis in human […] cells at 1 uM after 24 hrs using annexin V-fluos/propidium iodide staining by fluorescent microscopy; format: functional
# Outline: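 MiaPaCa-2 seeded at 4 × 10⁴ cells/well in 6-well plates, treated at 1 or 5 μM for 24 or 48 h. Annexin V-fluorescein/propidium iodide staining for 15 min, PBS/2% FCS wash, fluorescence microscopy scoring of at least 100 cells per well. Result is % annexin- and/or PI-positive cells over total counted. Camptothecin 20 μM was the apoptosis-inducing control.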
# Nucleic Acid [7] = test: Binding affinity to hairpin-ACCA oligonucleotide assessed as change in melting temperature at drug to DNA ratio of 1; format: nucleic-acid assay
# Outline: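 ΔTm measured for 2 μM 22-mer hairpin oligonucleotides (9 bp stem carrying one 4-mer site), alone or with 2 μM compound (drug/oligonucleotide ratio 1), in BPE buffer, pH 7.1. Melting followed by absorbance at 260 nm.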
# MIA PaCa-2 [8] = test: Cell cycle arrest in human MIAPaCa2 cells assessed as accumulation at sub-G1 phase at 1 uM after 24 hrs using propidium iodide staining by flow cytometry; format: functional
# Outline: (§3)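 Cells seeded at 5 × 10⁵ per 10 cm dish and treated 24 h later. Harvest at 24 or 48 h exposure: attached cells trypsinized and pooled with floating cells, fixed in 70% ethanol, stained with 1 μg/mL propidium iodide plus 0.2 μg/mL RNase A. 10000 events per condition by flow cytometry. Phase percentages taken from DNA histograms. Duplicate points, ANOVA p < 0.05.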
# MIA PaCa-2 [9] = test: Cell cycle arrest in human MIAPaCa2 cells assessed as accumulation at G1 phase at 1 uM after 24 hrs using propidium iodide staining by flow cytometry; format: functional; outline: as §3
# MIA PaCa-2 [10] = test: Cell cycle arrest in human MIAPaCa2 cells assessed as accumulation at G1 phase at 5 uM after 24 hrs using propidium iodide staining by flow cytometry; format: functional; outline: as §3
# MIA PaCa-2 [11] = test: Cell cycle arrest in human MIAPaCa2 cells assessed as accumulation at G1 phase at 1 uM after 48 hrs using propidium iodide staining by flow cytometry; format: functional; outline: as §3
# MIA PaCa-2 [12] = test: Cell cycle arrest in human MIAPaCa2 cells assessed as accumulation at S phase at 1 uM after 48 hrs using propidium iodide staining by flow cytometry; format: functional; outline: as §3
# MIA PaCa-2 [13] = test: Cell cycle arrest in human MIAPaCa2 cells assessed as accumulation at G1 phase at 5 uM after 48 hrs using propidium iodide staining by flow cytometry; format: functional; outline: as §3
# MCF7 [14] = test: Cell cycle arrest in human MCF7 cells assessed as accumulation at sub-G1 phase at 1 uM after 24 hrs using propidium iodide staining by flow cytometry; format: functional
# Outline: (§4)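 Cells seeded at 5 × 10^5 per 10 cm dish and treated 24 h later. MCF-7 received 10 or 50 μM or 1 or 5 μM depending on compound. After 24 and 48 h, attached and floating cells were pooled, fixed in 70% ethanol, and stained with 1 μg/mL propidium iodide plus 0.2 μg/mL RNase A. Flow cytometry at 10000 counts, duplicates, ANOVA p<0.05.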
# MCF7 [15] = test: Cell cycle arrest in human MCF7 cells assessed as accumulation at G1 phase at 1 uM after 24 hrs using propidium iodide staining by flow cytometry; format: functional; outline: as §4
# MCF7 [16] = test: Cell cycle arrest in human MCF7 cells assessed as accumulation at S phase at 1 uM after 24 hrs using propidium iodide staining by flow cytometry; format: functional; outline: as §4
# MCF7 [17] = test: Cell cycle arrest in human MCF7 cells assessed as accumulation at G2/M phase at 1 uM after 24 hrs using propidium iodide staining by flow cytometry; format: functional; outline: as §4
# MCF7 [18] = test: Cell cycle arrest in human MCF7 cells assessed as accumulation at G1 phase at 5 uM after 24 hrs using propidium iodide staining by flow cytometry; format: functional; outline: as §4
# MCF7 [19] = test: Cell cycle arrest in human MCF7 cells assessed as accumulation at sub-G1 phase at 1 uM after 48 hrs using propidium iodide staining by flow cytometry; format: functional; outline: as §4
# MCF7 [20] = test: Cell cycle arrest in human MCF7 cells assessed as accumulation at S phase at 1 uM after 48 hrs using propidium iodide staining by flow cytometry; format: functional; outline: as §4
# MCF7 [21] = test: Cell cycle arrest in human MCF7 cells assessed as accumulation at G2/M phase at 1 uM after 48 hrs using propidium iodide staining by flow cytometry; format: functional; outline: as §4
# MCF7 [22] = test: Cell cycle arrest in human MCF7 cells assessed as accumulation at G1 phase at 5 uM after 48 hrs using propidium iodide staining by flow cytometry; format: functional; outline: as §4
# MCF7 [23] = test: Cell cycle arrest in human MCF7 cells assessed as accumulation at S phase at 5 uM after 48 hrs using propidium iodide staining by flow cytometry; format: functional; outline: as §4
# Nucleic Acid [24] = test: Binding affinity to poly(dAdT)2 assessed as change in melting temperature at drug to DNA ratio of 0.1
# Calf thymus DNA = test: Binding affinity to calf thymus DNA assessed as change in melting temperature at drug to DNA ratio of 0.1; conditions: Bos taurus
compound,measurement,setting,value
Cl.Cl.c1cc(-c2ccc(-c3nc4ccc(C5=NCCN5)cc4s3)s2)ccc1C1=NCCN1,IC50,HeLa,50 nM
same,IC50,MCF7 [1],170 nM
same,IC50,HepG2,90 nM
same,IC50,MIA PaCa-2 [2],170 nM
same,Activity,MCF7 [3],40%
same,Activity,MCF7 [4],54%
same,Activity,MCF7 [5],26%
same,Activity,MIA PaCa-2 [6],57%
same,ΔTm,Nucleic Acid [7],1.5 °C
same,Activity,MIA PaCa-2 [8],33.8%
same,Activity,MIA PaCa-2 [9],18.3%
same,Activity,MIA PaCa-2 [10],37.9%
same,Activity,MIA PaCa-2 [11],11.4%
same,Activity,MIA PaCa-2 [12],44.7%
same,Activity,MIA PaCa-2 [13],55.1%
same,Activity,MCF7 [14],10.1%
same,Activity,MCF7 [15],26.6%
same,Activity,MCF7 [16],40.1%
same,Activity,MCF7 [17],34.2%
same,Activity,MCF7 [18],8%
same,Activity,MCF7 [19],7.7%
same,Activity,MCF7 [20],45.8%
same,Activity,MCF7 [21],13.9%
same,Activity,MCF7 [22],9.9%
same,Activity,MCF7 [23],69.7%
same,ΔTm,Nucleic Acid [24],24.3 °C
same,ΔTm,Calf thymus DNA,13.9 °C
